Results as given in ChEMBL document CHEMBL3098049, “Concise synthesis and biological evaluation of 2-Aroyl-5-amino benzo[b]thiophene derivatives as a novel class of potent antimitotic agents” (J Med Chem, 2013).
Active and inactive are the calls of the source. The rule behind the calls is not given here.

Key:
[1] = Cytotoxicity against human CEM/0 cells assessed as growth inhibition after 48 hrs by coulter counting analysis; type: functional, cell-based; conditions: CCRF-CEM
[2] = system: HeLa; assay: Cytotoxicity against human HeLa cells assessed as growth inhibition after 48 hrs by coulter counting analysis; type: functional, cell-based
[3] = Inhibition of bovine brain tubulin polymerization preincubated for 15 mins followed by GTP addition measured for 20 mins by turbidometric analysis; parameters: species or system Bos taurus
[4] = Cytotoxicity against mouse FM3A/0 cells assessed as growth inhibition after 48 hrs by coulter counting analysis; type: functional, cell-based; conditions: FM3A/0, 48 h
[5] = system: L1210; assay: Cytotoxicity against mouse L1210 cells assessed as growth inhibition after 48 hrs by coulter counting analysis; type: functional, cell-based; conditions: L1210, 48 h
In short: (§1)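 Cells suspended at (3−5) × 10⁵ cells/mL and mixed 1:1 with compound dilutions. Incubated 48 h at 37 °C, counted with a Coulter counter. IC₅₀ = concentration inhibiting proliferation by 50%. Mean of at least three independent experiments.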

[6] = Cytotoxicity against human Molt4/C8 cells assessed as growth inhibition after 48 hrs by coulter counting analysis; type: functional, cell-based; conditions: MOLT-4, 48 h; in short: as §1
[7] = molecular target: T1, Tubulin (Homo sapiens) (UniProt P68371+Q9H4B7+P0DPH7+P68366+Q13509+Q71U36+P04350+Q3ZCM7+P07437+P68363+Q9BQE3+Q6PEY2+Q13885+Q9BVA1+Q9BUF5); assay: Displacement of [3H]-colchicine from tubulin (unknown origin) at 5 uM after 10 mins relative to control; type: protein-complex assay
[8] = molecular target: T1, Tubulin (Homo sapiens); assay: Displacement of [3H]-colchicine from tubulin (unknown origin) at 1 uM after 10 mins relative to control; type: protein-complex assay
[9] = system: MNNG-HOS; assay: Antitumor activity against human MNNG-HOS cells xenografted in Balb/c-nu mouse assessed as tumor growth inhibition at 50 mg/kg, ip administered once every 3 days for 9 days measured on day 18 relative to vehicle-treated control; type: functional; conditions: HOS-TE85, ip, route intraperitoneal, read-out: TGI
In short: (§2)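 MNNG/HOS osteosarcoma cells grown to exponential phase, suspended in FBS-free MEM (10⁷ cells/mL), 0.1 mL injected into back hypodermis of nude mice. At ~100 mm³, 12 mice randomised to three groups (vehicle, CA-4P in isotonic saline, test in 5% DMSO/olive oil). 50 mg/kg ip at 0.01 mL/g on days 0, 3, 6, 9. Tumour volume and body weight tracked; tumours excised and weighed day 18; […].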

[10] = system: MNNG-HOS; assay: Antitumor activity against human MNNG-HOS cells xenografted in Balb/c-nu mouse assessed as reduction in tumor weight at 50 mg/kg, ip administered once every 3 days for 9 days measured after day 18; type: functional, organism-based; parameters: dose 50 mg/kg; conditions: HOS-TE85; in short: as §2

COc1cc(C(=O)c2cc3cc(N)ccc3s2)cc(OC)c1OC
IC50 [1]: 11 nM | IC50 [2]: 13 nM | IC50 [3]: 3200 nM | IC50 [4]: 2.8 nM | IC50 [5]: 0.78 nM | IC50 [6]: 18 nM | inhibition [7]: 65%

CNc1cc(OC)c2sc(C(=O)c3cc(OC)c(OC)c(OC)c3)cc2c1
IC50 [2]: 66 nM | IC50 [4]: 190 nM | IC50 [5]: 67 nM | IC50 [6]: 74 nM

COc1cc(C(=O)c2sc3c(OC)cc(N)cc3c2C)cc(OC)c1OC
IC50 [2]: 13 nM | IC50 [3]: 480 nM | inhibition [8]: 90% | IC50 [4]: 15 nM | IC50 [5]: 12 nM | IC50 [6]: 14 nM | inhibition [7]: 95%

COc1cc(C(=O)c2cc3cc(NC(=O)CI)cc(OC)c3s2)cc(OC)c1OC
IC50 [1]: 310 nM | IC50 [2]: 200 nM | IC50 [4]: 370 nM | IC50 [5]: 410 nM | IC50 [6]: 330 nM

COc1ccc(C(=O)c2cc3cc(N)cc(OC)c3s2)cc1
IC50 [1]: 6100 nM | IC50 [4]: > 10000 nM | IC50 [5]: > 10000 nM | IC50 [6]: 6500 nM

COc1cc(C(=O)c2cc3cc(NC(C)=O)cc(OC)c3s2)cc(OC)c1OC
IC50 [2]: 69 nM | IC50 [4]: 340 nM | IC50 [6]: 98 nM

C=C(Br)C(=O)Nc1ccc2sc(C(=O)c3cc(OC)c(OC)c(OC)c3)cc2c1
IC50 [1]: 140 nM | IC50 [2]: 700 nM | IC50 [4]: 170 nM | IC50 [5]: 75 nM | IC50 [6]: 270 nM

COc1cc(C(=O)c2cc3cc(NC(=O)CBr)ccc3s2)cc(OC)c1OC
IC50 [1]: 260 nM | IC50 [2]: 1600 nM | IC50 [4]: 1700 nM | IC50 [5]: 1400 nM | IC50 [6]: 960 nM

COc1cc(C(=O)c2cc3cc(N(C)C)cc(OC)c3s2)cc(OC)c1OC
IC50 [2]: 360 nM | IC50 [4]: 1100 nM | IC50 [6]: 980 nM

COc1cc(C(=O)c2sc3ccc(N)cc3c2C)cc(OC)c1OC
IC50 [1]: 72 nM | IC50 [2]: 100 nM | IC50 [3]: 1300 nM | IC50 [4]: 200 nM | IC50 [5]: 8 nM | IC50 [6]: 100 nM | inhibition [7]: 78%

COc1cc(C(=O)c2cc3cc(NC(=O)CI)ccc3s2)cc(OC)c1OC
IC50 [2]: 1500 nM | IC50 [4]: 2100 nM | IC50 [5]: 1400 nM | IC50 [6]: 330 nM

COc1cc(C(=O)c2sc3ccccc3c2N)cc(OC)c1OC
IC50 [3]: 4200 nM | inhibition [7]: 39%

C=C(Br)C(=O)Nc1cc(OC)c2sc(C(=O)c3cc(OC)c(OC)c(OC)c3)cc2c1
IC50 [1]: 260 nM | IC50 [2]: 760 nM | IC50 [4]: 200 nM | IC50 [5]: 96 nM | IC50 [6]: 280 nM

COc1cc(C(=O)c2cc3cc(NC(=O)CCl)cc(OC)c3s2)cc(OC)c1OC
IC50 [1]: 72 nM | IC50 [2]: 100 nM | IC50 [4]: 200 nM | IC50 [6]: 78 nM

COc1ccc(C(=O)c2cc3cc(N)cc(OC)c3s2)cc1OC
IC50 [1]: 1400 nM | IC50 [2]: 1600 nM | IC50 [4]: 2200 nM | IC50 [5]: 1900 nM | IC50 [6]: 1700 nM

COc1ccc(/C=C\c2cc(OC)c(OC)c(OC)c2)cc1OP(=O)(O)O [FOSBRETABULIN DISODIUM]
inhibition in vivo at 50 mg/kg [9]: 32% | Activity [10]: Active

COc1cc(C(=O)c2cc3cc(NC(=O)CBr)cc(OC)c3s2)cc(OC)c1OC
IC50 [1]: 340 nM | IC50 [2]: 220 nM | IC50 [4]: 250 nM | IC50 [5]: 420 nM | IC50 [6]: 360 nM

COc1cc(C(=O)c2sc3c(OC)cccc3c2N)cc(OC)c1OC
IC50 [3]: 2100 nM | inhibition [7]: 39%

COc1cc2sc(C(=O)c3cc(OC)c(OC)c(OC)c3)c(C)c2cc1N
IC50 [1]: 19 nM | IC50 [3]: 680 nM | inhibition [8]: 83% | IC50 [4]: 17 nM | IC50 [5]: 19 nM | IC50 [6]: 16 nM | inhibition [7]: 95%
